Data published in ChEMBL document CHEMBL3244415, “Synthesis and pharmacological properties of [5-isoleucine]-, [8-isoleucine]-, and [5,8-diisoleucine]bradykinin” (1979).
Active and inactive are the calls of the source. The rule behind the calls is not given here. Non-standard residues stand in square brackets, D forms with d. Residues, ends and D or L forms follow the SMILES beside them. Cha = N[C@@H](CC1CCCCC1)C(=O)O

Tests used:
Rattus norvegicus [1] = organism: Rattus norvegicus; experiment: Intrinsic activity at bradykinin receptor in estrous rat uterus assessed as ratio of bradykinin dose to compound dose to give 50% maximum myotropic activity
Procedure, shortened: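 Uteri from estrous virgin rats were bathed in modified deJalon's solution with 20 mg/L CaCl2, at 30 °C, gassed with 98% O2-2% CO2. Isotonic contractions were recorded under 1 g tension. Full dose-response curves were run for bradykinin and analogue. The potency ratio was taken at the dose giving 50% maximal contraction.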

Rattus norvegicus [2] = experiment: Vasodepressor activity in rat assessed as ratio of bradykinin dose to compound intravenous dose that produce 20 mmHg fall in mean blood pressure; format: functional
Cavia porcellus = organism: Cavia porcellus; experiment: Intrinsic activity at bradykinin receptor in guinea pig ileum assessed as ratio of bradykinin dose to compound dose to give 50% maximum myotropic activity; format: tissue-based
Procedure, shortened: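 Strips of terminal guinea pig ileum, 2–3 cm long, were held in Tyrode's solution at 36 °C and bubbled with 95% O2-5% CO2. Isotonic contractions were recorded under 1 g tension. Full dose-response curves were run for bradykinin and analogue. The potency ratio was taken at the dose giving 50% maximal contraction.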

Rattus norvegicus [3] = organism: Rattus norvegicus; experiment: Antagonist activity at bradykinin receptor in estrous rat uterus assessed as inhibition of bradykinin-induced myotropic activity at 1 x 10^-6 M preincubated for 2 mins followed by bradykinin addition; format: tissue-based
Procedure, shortened: (§1)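 Uteri from estrous virgin rats were suspended in modified deJalon's solution containing 20 mg/L CaCl2, kept at 30 °C and gassed with 98% O2-2% CO2. Isotonic contractions were recorded under 1 g tension. Analogue was added to the bath 2 min before various doses of bradykinin. Potency was compared at the concentration giving 50% maximal contraction.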

Rattus norvegicus [4] = organism: Rattus norvegicus; experiment: Vasodepressor activity in rat assessed as ratio of intraarterial dose of bradykinin to dose of compound that produce 20 mmHg fall in mean blood pressure; format: functional, Artery
Procedure, shortened: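 Male rats were anesthetized with Dial-urethan. Mean arterial pressure was recorded from the femoral artery. Drugs were given in saline by intracarotid injection. The ratio compares bradykinin and analogue doses that each lower mean pressure by 20 mmHg.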

Rattus norvegicus [5] = organism: Rattus norvegicus; experiment: Antagonist activity at bradykinin receptor in estrous rat uterus assessed as inhibition of bradykinin-induced myotropic activity at 2.5 x 10^-6 M preincubated for 2 mins followed by bradykinin addition; format: tissue-based; procedure, shortened: as §1
Rattus norvegicus [6] = organism: Rattus norvegicus; experiment: Antagonist activity at bradykinin receptor in estrous rat uterus assessed as inhibition of bradykinin-induced myotropic activity at 1 x 10^-5 M preincubated for 2 mins followed by bradykinin addition; format: tissue-based; procedure, shortened: as §1

Ratio (Rattus norvegicus [1]) | inhibition (Rattus norvegicus [3]) | inhibition (Rattus norvegicus [5]) | inhibition (Rattus norvegicus [6]) | Molecule | Ratio (Rattus norvegicus [2]) | Ratio (Cavia porcellus) | Ratio (Rattus norvegicus [4])
0.33 |  |  |  | N=C(N)NCCC[C@H](NC(=O)[C@H](CC1CCCCC1)NC(=O)[C@@H]1CCCN1C(=O)[C@H](CO)NC(=O)[C@H](CC1CCCCC1)NC(=O)CNC(=O)[C@@H]1CCCN1C(=O)[C@@H]1CCCN1C(=O)[C@@H](N)CCCNC(=N)N)C(=O)O (H-RPPG[Cha]SP[Cha]R-OH) | 1 | 1 | 
 | inactive |  |  | H-RPPGFSPIR-OH |  |  | 0.00056
0.00028 |  | inactive |  | H-RPPGISPFR-OH |  |  | 0.00018
< 0.0002 |  |  | inactive | H-RPPGISPIR-OH |  |  | < 0.00018
